Results on 13 compounds are retold here after ChEMBL document CHEMBL1122142, “Synthesis and antiinflammatory activity of hexahydrothiopyrano[4,3-c]pyrazoles and related analogues” (J Med Chem, 1982).

Data set [1] relates to Cavia porcellus. The data set can be described thus: Tested in delayed hypersensitivity skin reaction (DHSR) after subcutaneous administration, activity reported as percent inhibition of erythema/induration of lesion; 12/45. The format is functional.
Data set [2] relates to Mus musculus. The data set can be described thus: Inhibition of Mouse Active Arthus reaction following 150 mg/Kg i.p.; 41-60% inhibition. The format is functional. Particulars: Mus musculus, ip.
Data set [3] concerns Mus musculus. Description: Inhibition of Mouse active Arthus (MAA) reaction activity was determined for peroral dose of 300 mg/kg in mouse. Type of data set: functional. Particulars: route oral.
Data set [4] deals with Cavia porcellus. The data set can be described thus: Tested in delayed hypersensitivity skin reaction (DHSR) after subcutaneous administration, activity reported as percent inhibition of erythema/induration of lesion; 9/32. The format is functional. The method in brief: (§1)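 Male Hartley guinea pigs were sensitized with Mycobacterium tuberculosis in Freund's incomplete adjuvant, injected into each hind footpad and subcutaneously at the neck. After 3 weeks, 1.2 μg PPD was given intradermally. Compound in sesame oil was given sc, 3 animals per group, 30 min before and 5 h after PPD; screening dose 50 mg/kg.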

In data set [5] the test system is Mus musculus. Description: The compound was evaluated for the mouse active Arthus (MAA) reaction activity for an ip screening dose of 50 mg/kg. Type of data set: functional. The settings on record: route intraperitoneal. The method in brief:
(§2)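 CD-1 mice were sensitized ip with a 1:1 Freund's complete adjuvant emulsion containing BSA in saline, 5 weeks before challenge. Compound was suspended in 1% Na CMC in pyrogen-free saline and given as one ip or oral dose 1 h before skin challenge with BSA. Screening doses were 150 mg/kg ip and 300 mg/kg po, with some at 75 or 50 mg/kg ip. Lesions were excised 3.5 h after challenge and weighed against controls.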

Data set [6] relates to Mus musculus. The data set can be described thus: The compound was evaluated for the mouse active Arthus (MAA) reaction activity expressed as inhibitory dose after ip administration. The format is functional. Particulars: read-out: ID50 (the source's name). The essentials:
as §2

The test system of data set [7] is Cavia porcellus. The data set can be described thus: Tested in delayed hypersensitivity skin reaction (DHSR) after subcutaneous administration, activity reported as percent inhibition of erythema/induration of lesion; 16/52. The format is functional.
Data set [8] has as its system Mus musculus. The data set can be described thus: Inhibition of Mouse active Arthus (MAA) reaction activity was determined for peroral dose of 300 mg/kg in mouse; 31-40%. The format is functional. The settings on record: route oral.
The test system of data set [9] is Cavia porcellus. The data set can be described thus: Tested in delayed hypersensitivity skin reaction (DHSR) after subcutaneous administration, activity reported as percent inhibition of erythema/induration of lesion; 14/42. Type of data set: functional.
For data set [10], the system named is Mus musculus. The data set can be described thus: Mouse active Arthus (MAA) reaction activity was determined for an ip dose of 150 mg/kg in mouse. The format is functional. The settings on record: route intraperitoneal.
Data set [11] is described as follows: Acute toxicity as LD50 value was determined in mice administered intraperitoneally. The format is organism-based. Particulars: mouse, in vivo, ip.
The species named for data set [12] is Mus musculus. The data set can be described thus: The compound was evaluated for the mouse active Arthus (MAA) reaction activity expressed as inhibitory dose. The format is functional. Particulars: read-out: ID50 (the source's name). The method in brief:
as §2

Data set [13] is described as follows: Therapeutic ratio was determined for intraperitoneal administration. Type of data set: ADME. Particulars: ip; read-out: TR.
Data set [14] has as its system Cavia porcellus. The data set can be described thus: Tested in delayed hypersensitivity skin reaction (DHSR) after subcutaneous administration, activity reported as percent inhibition of erythema/induration of lesion; 0/8. Type of data set: functional.
In data set [15] the test system is Cavia porcellus. Description: Tested in delayed hypersensitivity skin reaction (DHSR) after subcutaneous administration, activity reported as percent inhibition of erythema/induration of lesion; 4/0. The format is functional. The method in brief: as §1
Data set [16] has as its system Cavia porcellus. Description: Tested in delayed hypersensitivity skin reaction (DHSR) after subcutaneous administration, activity reported as percent inhibition of erythema/induration of lesion; 14/11. Type of data set: functional.
The test system of data set [17] is Mus musculus. The data set can be described thus: Carrageenan-induced edema was determined value for oral administration. The settings on record: read-out: ID50 (the source's name). The format is functional. The essentials:
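Adult male Sprague-Dawley (CD) rats, 160–200 g. Single dose in 1% CMC given 2 h before footpad injection of 0.05 mL 1% carrageenin in pyrogen-free saline. Paws removed and weighed at 3 h, with the contralateral paw as control. ID50 is the dose giving 50% edema inhibition.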
A general note: Carrageenan injected into the paw causes an acute inflammation.

The species named for data set [18] is Mus musculus. The data set can be described thus: Mouse active Arthus (MAA) reaction activity was determined for peroral dose of 300 mg in mouse; 21-30%. The format is functional.
Data set [19] has as its system Mus musculus. The data set can be described thus: The compound was evaluated for the mouse active Arthus (MAA) reaction activity for an ip dose of 150 mg/kg in mouse; 31-40%. The format is functional. Particulars: route intraperitoneal. The essentials:
as §2

Data set [20] concerns Cavia porcellus. The data set can be described thus: Tested in delayed hypersensitivity skin reaction (DHSR) after subcutaneous administration, activity reported as percent inhibition of erythema/induration of lesion; 15/42. The format is functional.
In data set [21] the test system is Mus musculus. The data set can be described thus: The compound was evaluated for the mouse active Arthus (MAA) reaction activity expressed as inhibitory dose after oral administration. The format is functional. Particulars: read-out: ID50 (the source's name). The essentials: as §2
The test system of data set [22] is Mus musculus. The data set can be described thus: Mouse active Arthus (MAA) reaction activity was determined for an oral dose of 300 mg/kg administration in mouse; 21-30%. The format is functional.
Data set [23] can be described thus: Acute toxicity as LD50 value was determined in mice administered orally. Particulars: mouse, in vivo, po. The format is organism-based.
Data set [24] concerns Rattus norvegicus. Description: Adjuvant-induced arthritis was determined for a dose of 75 mg/kg oral administration.
Data set [25] has as its system Rattus norvegicus. Description: Adjuvant-induced arthritis was determined for a dose of 75 mg/kg intraperitoneal administration. Particulars: ip.
The subject of data set [26] is Rattus norvegicus. Description: Carrageenan-induced edema was determined after intraperitoneal administration. Particulars: ip, read-out: ID50 (the source's name).
Data set [27] deals with Rattus norvegicus. Description: Adjuvant-induced arthritis was determined for a dose of 150 mg/kg administered intraperitoneally. The settings on record: ip.
The nature of data set [28]: The acute toxicity as LD50 value was determined in mice for intraperitoneally administration. The format is organism-based. Particulars: mouse, in vivo, ip.
Data set [29] relates to Cavia porcellus. Description: Delayed hypersensitivity skin reaction (DHSR) activity was determined after a dose of 50 mg/kg; 6/15.
Data set [30] deals with Rattus norvegicus. Description: Adjuvant-induced arthritis was determined for a dose of 150 mg/kg administered orally. The settings on record: po.
The test system of data set [31] is Rattus norvegicus. Description: Carrageenan-induced edema was determined after oral administration of a dose of. Particulars: read-out: ID50 (the source's name).
For data set [32], the system named is Cavia porcellus. Description: Tested in delayed hypersensitivity skin reaction (DHSR) after subcutaneous administration, activity reported as percent inhibition of erythema/induration of lesion; 4/12. The format is functional. The method in brief: as §1
For data set [33], the system named is Mus musculus. Description: Inhibition of Mouse active Arthus (MAA) reaction activity was determined for an ip dose of 150 mg/kg in mouse; 21-30%. Type of data set: functional. The settings on record: route intraperitoneal.

Turning to `CCCN1N=C2/C(=C/c3ccc(OC)cc3)CSCC2C1c1ccc(OC)cc1` (stereo not drawn), in the data set on Cavia porcellus [1], the Activity turned out to be 12. For the same compound, the inhibition in vivo (usually the relative decrease from the control value, in per cent) at 150 mg/kg in the data set with Mus musculus [2] was determined as 41%. In the data set on Mus musculus [3], this compound came in with an inhibition in vivo at 300 mg/kg below 20%.

Regarding `CN1CCN(CCCN2N=C3/C(=C/c4ccccc4)COCC3C2c2ccccc2)CC1.O=C(O)/C=C\C(=O)O` (stereo not drawn), the Activity in the data set on Cavia porcellus [4] worked out at 9. For the same compound, in the data set on Mus musculus [5], the inhibition in vivo at 50 mg/kg was above 60%.

Consider `Cc1ccc(/C=C2\CSCC3C2=NN(CCCN2CCN(C)CC2)C3c2ccc(C)cc2)cc1.O=C(O)/C=C\C(=O)O` (stereo not drawn), for which the ED50 in the data set with Mus musculus [6] was determined as 58 mg/kg. Moreover, in the data set with Cavia porcellus [7], the Activity is given as 16. In the data set with Mus musculus [8], this compound yielded an inhibition in vivo at 300 mg/kg of 31%. Besides, in the data set with Mus musculus [2], the inhibition in vivo at 150 mg/kg was determined as 41%.

For the compound `Cc1ccccc1/C=C1\CS(=O)(=O)CC2C1=NN(CCCN1CCN(C)CC1)C2c1ccccc1C.O=C(O)/C=C\C(=O)O` (stereo not drawn), the Activity in the data set on Cavia porcellus [9] came to 14. For the same compound, in the data set with Mus musculus [10], the inhibition in vivo at 150 mg/kg was above 60%. For the same compound, the 50% lethal dose (LD50) (commonly the dose at which mortality reaches 50%) in [11] stood at 130 mg/kg. Besides, in the data set listed under Mus musculus [12], the ED50 is below 37.5 mg/kg. In addition, the selectivity ratio in [13] was below 3.5.

`O=S1(=O)C/C(=C\c2ccc(Cl)cc2)C2=NN(c3ccccc3)C(c3ccc(Cl)cc3)C2C1` (stereo not drawn) came in with an Activity in the data set with Cavia porcellus [14] of 0.

As to `C#CCN1N=C2/C(=C/c3ccccc3)CS(=O)(=O)CC2C1c1ccccc1` (stereo not drawn), the inhibition in vivo at 150 mg/kg with Mus musculus [10] was below 20%. This compound came in with an Activity in the data set with Cavia porcellus [15] of 4.

In turn, `Cc1ccc(/C=C2\CS(=O)(=O)CC3C2=NN(CC(F)(F)F)C3c2ccc(C)cc2)cc1` (stereo not drawn) had an Activity with Cavia porcellus [16] of 14. This compound also returned an inhibition in vivo at 150 mg/kg in the data set with Mus musculus [2] of 41%. Also, in the data set on Mus musculus [3], the inhibition in vivo at 300 mg/kg was below 20%.

On to `COc1ccc2cc([C@H](C)C(=O)O)ccc2c1` [NAPROXEN], for which the ED50 with Mus musculus [17] stood at 411 mg/kg.

The compound `O=C(c1ccccc1)N1N=C2/C(=C/c3ccccc3)CS(=O)(=O)CC2C1c1ccccc1` (stereo not drawn) showed an inhibition in vivo at 150 mg/kg in the data set on Mus musculus [10] above 60%. The Inhibition – broadly, the change of the read-out against control, counted positive when it falls – in the data set listed under Mus musculus [18] was 21%.

`CCCn1nc(-c2ccc(OC)cc2)c2c1/C(=C/c1ccc(OC)cc1)CSC2` yielded an inhibition in vivo at 150 mg/kg in the data set on Mus musculus [19] of 31%. This compound also yielded an Activity with Cavia porcellus [20] of 15.

In the case of `CC(=O)N1N=C2/C(=C/c3cccc(C(F)(F)F)c3)CS(=O)(=O)CC2C1c1cccc(C(F)(F)F)c1` (stereo not drawn), the ED50 is above 600 mg/kg in the data set on Mus musculus [21], 112 mg/kg with Mus musculus [6], above 150 mg/kg in the data set on Rattus norvegicus [26] and above 200 mg/kg in the data set on Rattus norvegicus [31]. The same compound yielded an inhibition in vivo at 300 mg/kg in the data set with Mus musculus [22] of 21%. The median lethal dose (LD50) was above 7200 mg/kg in data set [23], above 3200 mg/kg in [11] and above 4000 mg/kg in data set [28]. Besides, the inhibition in vivo at 75 mg/kg was found to be 0% in the data set with Rattus norvegicus [24] and 22% in the data set with Rattus norvegicus [25]. Besides, in data set [13], the selectivity ratio turned out to be 24. In addition, the inhibition in vivo at 150 mg/kg with Rattus norvegicus [27] is 31%; with Mus musculus [2], 41%; with Rattus norvegicus [30], 7%. In the data set with Cavia porcellus [29], this compound yielded an Activity of 6.

Compound `CCCN1N=C2/C(=C/c3ccc(OC)cc3)C[S+]([O-])CC2C1c1ccc(OC)cc1` (single isomer, unassigned; isomer A) yielded an Activity in the data set with Cavia porcellus [32] of 4. For the same compound, 150 mg/kg produced 41% inhibition in vivo with Mus musculus [2].

For `CCCN1N=C2/C(=C/c3ccccc3)C[S+]([O-])CC2C1c1ccccc1` (single isomer, unassigned; isomer A), in the data set on Mus musculus [33], the inhibition in vivo at 150 mg/kg was determined as 21%.
